In ChEMBL document CHEMBL1148581, “Antimalarial and antiplasmodial activities of norneolignans. Syntheses and SAR” (J Med Chem, 2006) one finds IC50, inhibition in vivo and inhibition data, which are given here for 31 compounds.

In brackets after ≈: the same amount, converted by molar mass. Activity calls are given as the source filed them. No cut-off for these calls is given here.

For one experiment, the system named is Plasmodium falciparum. The experiment in a line: Antiplasmodial activity against Plasmodium falciparum 3D7.
Settings: not given
It counts as functional, organism-based. The method, boiled down:
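Desjardins [³H]phenylalanine incorporation method (Ziegler modification). Parasitized erythrocytes (blood type 0, 5% hematocrit, 2-3% parasitemia) mixed with compounds in RPMI 1640/HEPES with 0.45% Albumax II, L-glutamine, hypoxanthine, gentamicin; final DMSO ≤0.5%. 24 h at 37 °C under 93% N₂/5% CO₂/2% O₂, then label added for further 24 h; filter-harvested, scintillation counted. Three experiments, each in triplicate; IC50.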
Compound `COc1ccc(C2CC(c3ccccc3Br)OC2C)c(OC)c1` (configuration not stated) yielded an IC50 of 3 µg/mL (≈ 7.95 µM).

For the compound `CCC(/C=C/c1ccccc1CN(C)C)c1ccc(Cl)cc1Cl` (configuration not stated), the IC50 was determined as 4.1 µg/mL (≈ 11.8 µM).

Take `C=C[C@H](/C=C/c1ccc(O)cc1)c1ccc(O)cc1`: the IC50 is 14 µg/mL (≈ 55.5 µM).

With `COc1ccc(C2CC(c3ccc(Cl)cc3Cl)OC2C)c(OC)c1` (configuration not stated), the IC50 was found to be 6.9 µg/mL (≈ 18.8 µM).

The compound `C=CCOc1ccc(CCC(C=C)c2ccc(OC)cc2OC)cc1` (configuration not stated) had an IC50 of 5.2 µg/mL (≈ 15.4 µM).

For the compound `C=CC(/C=C/c1ccc(F)cc1)c1ccc(F)cc1` (configuration not stated), 10 µg/mL (≈ 39 µM) corresponded to half-maximal inhibition (IC50).

Turning to `CCC(/C=C/c1ccc(OC)c(OC)c1OC)c1cccc(F)c1` (configuration not stated), the midpoint of inhibition, the IC50, lay at 3.9 µg/mL (≈ 11.8 µM).

In turn, `C=CC(/C=C/c1ccc(OC)c(OC)c1OC)c1cccc(F)c1` (configuration not stated) showed an IC50 of 6 µg/mL (≈ 18.3 µM).

In turn, `C=CC(/C=C/c1ccc(Cl)cc1Cl)c1ccc(OC)cc1OC` (configuration not stated) had an IC50 of 1.5 µg/mL (≈ 4.29 µM).

The compound `C=CCOc1ccc(/C=C/C(C=C)c2ccc(OC)cc2OC)cc1` (configuration not stated) showed an IC50 of 7 µg/mL (≈ 20.8 µM).

`CCC(/C=C/c1ccc(F)cc1)c1ccc(F)cc1` (configuration not stated): the IC50 was 13 µg/mL (≈ 50.3 µM).

`CCC(/C=C/c1ccccc1C(F)(F)F)c1ccc(Cl)cc1Cl` (configuration not stated) displayed an IC50 of 6 µg/mL (≈ 16.7 µM).

In turn, `C=CC(/C=C/c1ccc(OC)cc1OC)c1ccc(Cl)cc1Cl` (configuration not stated) came in with an IC50 of 7 µg/mL (≈ 20 µM).

Consider `CCC(/C=C/c1ccc(OC)cc1OC)c1ccc(Cl)cc1Cl` (configuration not stated), for which the IC50 came out at 6 µg/mL (≈ 17.1 µM).

Regarding `C=CC(/C=C/c1ccc(F)cc1F)c1ccc(OC)cc1OC` (configuration not stated), 7 µg/mL (≈ 22.1 µM) corresponded to half-maximal inhibition (IC50).

Compound `C=CC(/C=C/c1ccc(O)cc1)c1ccc(O)cc1` (racemic) displayed an IC50 of 13 µg/mL (≈ 51.5 µM).

Turning to `C=CCOc1ccc(C(O)CC(C=C)c2ccc(OC)cc2OC)cc1` (configuration not stated), the IC50 was determined as 16 µg/mL (≈ 45.1 µM).

`C=CCOc1ccc(/C=C/C(CC)c2ccc(OC)cc2OC)cc1` (configuration not stated) showed an IC50 of 4 µg/mL (≈ 11.8 µM).

Turning to `C=CC(/C=C/c1ccccc1CN(C)C)c1ccc(Cl)cc1Cl` (configuration not stated), half-maximal inhibition (IC50) required 3 µg/mL (≈ 8.66 µM).

In turn, `C=CCOc1ccc(CCC(CCCC)c2ccc(OC)cc2OC)cc1` (configuration not stated) gave an IC50 of 2.2 µg/mL (≈ 5.97 µM).

As for `C=CCOc1ccc(CCCc2ccc(OC)cc2OC)cc1`, half-maximal inhibition (IC50) was put at 9.5 µg/mL (≈ 30.4 µM).

Compound `CCC(/C=C/c1ccc(Cl)cc1Cl)c1ccc(OC)cc1OC` (configuration not stated) gave an IC50 of 4.2 µg/mL (≈ 12 µM).

Turning to `CCC(/C=C/c1ccccc1Br)c1ccc(OC)cc1OC` (configuration not stated), half-maximal inhibition (IC50) required 5.4 µg/mL (≈ 14.9 µM).

Consider `CCC(/C=C/c1ccccc1F)c1cc(OC)cc(OC)c1` (configuration not stated), for which the IC50 came out at 6 µg/mL (≈ 20 µM).

Regarding `C=CC(/C=C/c1ccccc1C(F)(F)F)c1ccc(Cl)cc1Cl` (configuration not stated), the IC50 turned out to be 8.2 µg/mL (≈ 23 µM).

Consider `CCC(/C=C/c1ccc(F)cc1F)c1ccc(OC)cc1OC` (configuration not stated), for which 3.9 µg/mL (≈ 12.3 µM) corresponded to half-maximal inhibition (IC50).

`C=CCOc1ccc(CCC(CC)c2ccc(OC)cc2OC)cc1` (configuration not stated) registered an IC50 of 3 µg/mL (≈ 8.81 µM).

Compound `C=CC(/C=C/c1ccccc1F)c1cc(OC)cc(OC)c1` (configuration not stated) registered a concentration for half-maximal inhibition (IC50) of 6 µg/mL (≈ 20.1 µM).

`C=CCOc1ccc(/C=C/C(CCCC)c2ccc(OC)cc2OC)cc1` (configuration not stated) had an IC50 of 2.7 µg/mL (≈ 7.37 µM).

Take `C=C[C@@H](/C=C/c1ccc(O)cc1)c1ccc(O)cc1`: the midpoint of inhibition, the IC50, lay at 20 µg/mL (≈ 79.3 µM).

The compound `C=CC(/C=C/c1ccccc1Br)c1ccc(OC)cc1OC` (configuration not stated) registered a 50% inhibitory concentration (IC50) of 8.8 µg/mL (≈ 24.5 µM).

In the next experiment the test system is Mus musculus. Nature of the experiment: Antimalarial activity in NMRI mice (Mus musculus) infected with Plasmodium berghei K173 at 25 mg/kg.
Settings: not given
It counts as functional. The method, boiled down: (§1)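 Mice inoculated day 0 with 1×10⁶ P. berghei K173-infected red cells in 0.2 mL 0.9% saline; five mice per group. At day 4 (parasitemia 2-9%), ip dosing in 0.9% saline with 10% Tween 80, pH 4.5, on days 4 and 5; control group untreated or vehicle-injected. Day-5 tail-vein blood smear, Giemsa-stained, infected cells counted microscopically; % inhibition versus control.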
`C=CC(/C=C/c1ccc(Cl)cc1Cl)c1ccc(OC)cc1OC` (configuration not stated) showed an inhibition in vivo at 25 mg/kg of 57%.

The compound `C=CCOc1ccc(CCC(CCCC)c2ccc(OC)cc2OC)cc1` (configuration not stated) showed an inhibition in vivo at 25 mg/kg of 25%.

The subject of a further experiment is Mus musculus. The experiment in a line: Antimalarial activity in NMRI mice (Mus musculus) infected with Plasmodium berghei K173 at 50 mg/kg. It counts as functional.
Settings: not given
The method, boiled down:
as §1
Consider `C=CCOc1ccc(CCC(CCCC)c2ccc(OC)cc2OC)cc1` (configuration not stated), for which 50 mg/kg produced 49% inhibition in vivo.

For a further experiment, the system named is Mus musculus. The experiment in a line: Antimalarial activity in NMRI mice (Mus musculus) infected with Plasmodium berghei K173 at 100 mg/kg. The format is functional.
Settings: not given
A digest of the protocol:
as §1
Turning to `C=CCOc1ccc(CCC(CCCC)c2ccc(OC)cc2OC)cc1` (configuration not stated), the inhibition in vivo at 100 mg/kg amounted to 59%.

A further experiment is filed under the species Oryctolagus cuniculus. The experiment in a line: Inhibitory activity against SERCA in rabbit muscle at 3.5 ug/mL. It counts as tissue-based. Conditions: Muscle tissue.
`C=CC(/C=C/c1ccc(Cl)cc1Cl)c1ccc(OC)cc1OC` (configuration not stated): the inhibition entry was “inactive”.

In the case of `C=CCOc1ccc(CCC(CCCC)c2ccc(OC)cc2OC)cc1` (configuration not stated), the inhibition entry was “inactive”.
